One assay deals with B16-F10. The assay is described as follows: Antiproliferative activity against mouse B16F10 cells after 48 hrs by MTT colorimetric assay. The class given is functional, cell-based. The following applies: B16-F10, 48 h. The essentials:
(§1)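 Cells seeded at 2 × 10⁴ cells/ml and grown 24 h, then exposed in exponential growth to final compound concentrations of 0.1 to 100 for 48 h. Survival read by MTT (0.5 mg/mL in DMEM, 4 h) with absorbance at 570 nm. Three replicate wells per concentration; each assay run at least three times.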
In general terms: Formazan colour is commonly taken as a measure of viable cells.

The subject of assay [1] is RAW264.7. Description: Antiinflammatory activity in mouse RAW264.7 cells assessed as inhibition of LPS-induced PGE2 production. The format is functional, cell-based.
For a further assay, the system named is MCF7. Description: Antiproliferative activity against human MCF7 cells after 48 hrs by MTT colorimetric assay. The following applies: MCF7, 48 h. The format is functional, cell-based. The essentials:
as §1

Assay [2] addresses Prostaglandin G/H synthase 2 (Mus musculus) (UniProt Q05769).
A further assay deals with HepG2. Description: Antiproliferative activity against human HepG2 cells after 48 hrs by MTT colorimetric assay. The format is functional, cell-based. Particulars: HepG2, 48 h. The essentials:
as §1

The target in assay [3] is Prostaglandin G/H synthase 1 (Mus musculus) (UniProt P22437).
Assay [4] has as its system RAW264.7. The assay is described as follows: Inhibition of LPS-induced COX2 expression in mouse RAW264.7 cells at 0.75 to 1.5 uM treated 15 mins before LPS challenge measured after 18 hrs by Western blotting. The class given is functional, cell-based. In outline:
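RAW 264.7 cells (5 × 10⁵) were plated for 24 h, then pretreated with compound for 15 min before LPS stimulation for 18 h. Cells were lysed in lysis buffer and COX-2 protein was detected by Western immunoblot.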
In general terms: A western blot detects proteins with antibodies after separation by electrophoresis.

Molecules are shown by their SMILES. Active and inactive are the calls of the source. No cut-off for these calls is given here.

Sequence of Prostaglandin G/H synthase 2 (Mus musculus) (Q05769 whole entry, looked up): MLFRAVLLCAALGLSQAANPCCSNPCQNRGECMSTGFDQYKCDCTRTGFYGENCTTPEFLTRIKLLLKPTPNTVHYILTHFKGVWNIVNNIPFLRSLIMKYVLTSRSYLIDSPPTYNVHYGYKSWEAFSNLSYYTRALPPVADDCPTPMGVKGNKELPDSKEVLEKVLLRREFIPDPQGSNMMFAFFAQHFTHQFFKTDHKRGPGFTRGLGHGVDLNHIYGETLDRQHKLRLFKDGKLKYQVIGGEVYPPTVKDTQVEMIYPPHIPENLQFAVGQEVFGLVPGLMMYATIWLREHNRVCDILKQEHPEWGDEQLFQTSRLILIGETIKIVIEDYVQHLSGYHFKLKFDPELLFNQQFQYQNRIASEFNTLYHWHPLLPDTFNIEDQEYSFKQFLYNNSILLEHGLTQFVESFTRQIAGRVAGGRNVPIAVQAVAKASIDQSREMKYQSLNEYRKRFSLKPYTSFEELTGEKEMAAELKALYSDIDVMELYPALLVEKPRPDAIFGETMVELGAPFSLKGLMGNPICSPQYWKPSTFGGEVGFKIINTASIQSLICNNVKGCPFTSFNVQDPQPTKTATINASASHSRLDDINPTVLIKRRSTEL
Sequence of Prostaglandin G/H synthase 1 (Mus musculus) (P22437 whole entry, looked up): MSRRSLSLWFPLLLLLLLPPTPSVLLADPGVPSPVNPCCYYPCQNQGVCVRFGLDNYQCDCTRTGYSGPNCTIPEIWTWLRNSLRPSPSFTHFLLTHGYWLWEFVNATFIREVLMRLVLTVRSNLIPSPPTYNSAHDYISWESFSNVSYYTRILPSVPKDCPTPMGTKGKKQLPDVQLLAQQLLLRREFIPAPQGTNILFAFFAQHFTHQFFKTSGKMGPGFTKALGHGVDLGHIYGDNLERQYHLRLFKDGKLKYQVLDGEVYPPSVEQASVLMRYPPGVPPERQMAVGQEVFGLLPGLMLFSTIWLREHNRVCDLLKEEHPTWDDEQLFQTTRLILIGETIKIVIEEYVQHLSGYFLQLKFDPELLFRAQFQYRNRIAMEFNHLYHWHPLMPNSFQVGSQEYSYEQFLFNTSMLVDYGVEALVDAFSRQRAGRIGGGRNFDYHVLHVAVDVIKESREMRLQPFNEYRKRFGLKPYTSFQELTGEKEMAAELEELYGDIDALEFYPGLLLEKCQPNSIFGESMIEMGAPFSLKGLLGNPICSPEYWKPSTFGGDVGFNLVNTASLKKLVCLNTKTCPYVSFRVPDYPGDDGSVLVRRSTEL

A word on the IC50: it is the concentration at which inhibition is half-maximal. Consider `O=C(NS(=O)(=O)c1ccc(F)cc1)c1cccc(C(=O)NS(=O)(=O)c2ccc(F)cc2)n1`, for which the IC50 in the assay on B16-F10 came out at 10 µM; in the assay with RAW264.7 [1], 1.1 µM; in the assay on MCF7, 4.6 µM; in assay [2], 2.6 µM; with HepG2, 3.7 µM; in assay [3], 40.3 µM.

For the compound `O=C(NS(=O)(=O)c1ccccc1)c1cccnc1`, the IC50 with B16-F10 is 14.5 µM; with RAW264.7 [1], 9.5 µM; with MCF7 it was 11.5 µM; in assay [2] it was 15.8 µM; in the assay on HepG2, 10.4 µM; in assay [3], above 50 µM.

On to `O=C(NS(=O)(=O)c1ccc(Br)cc1)c1cncc(C(=O)NS(=O)(=O)c2ccc(Br)cc2)c1`, for which the IC50 with B16-F10 was determined as 7.2 µM; with RAW264.7 [1], 1.2 µM; in the assay with MCF7, 4.1 µM; in assay [2], 2.8 µM; in the assay on HepG2 it was 3.3 µM; in assay [3], 42.5 µM.

For the compound `O=C(NS(=O)(=O)c1ccc(F)cc1)c1ccncc1`, the IC50 with B16-F10 was 13.8 µM; in the assay on RAW264.7 [1] it was 9.2 µM; with MCF7, 13.9 µM; in assay [2] it was 12.1 µM; in the assay on HepG2, 12.4 µM; in assay [3], above 50 µM.

As for `O=C(NS(=O)(=O)c1ccccc1)c1ccccn1`, the IC50 in the assay with B16-F10 is 14.2 µM; with RAW264.7 [1], 4.5 µM; in the assay with MCF7 it was 10.6 µM; in assay [2], 8.8 µM; in the assay on HepG2, 9.9 µM; in assay [3] it was above 50 µM.

For the compound `Cc1ccc(S(=O)(=O)NC(=O)c2ccncc2)cc1`, the IC50 is 16.2 µM with B16-F10; 9.8 µM in the assay on RAW264.7 [1]; 14.1 µM with MCF7; 19.4 µM in assay [2]; 20.2 µM with HepG2; above 50 µM in assay [3].

On to `O=C(NS(=O)(=O)c1ccc(F)cc1)c1ccccn1`, for which the IC50 with B16-F10 came out at 10.9 µM; in the assay with RAW264.7 [1], 3.3 µM; in the assay with MCF7, 11 µM; in assay [2] it was 6.3 µM; in the assay with HepG2, 8.5 µM; in assay [3], 43.8 µM.

`Cc1ccc(S(=O)(=O)NC(=O)c2cncc(C(=O)NS(=O)(=O)c3ccc(C)cc3)c2)cc1`: the IC50 in the assay with B16-F10 is 9.2 µM; in the assay on RAW264.7 [1], 2.2 µM; in the assay on MCF7, 10.8 µM; in assay [2], 8.5 µM; with HepG2, 10 µM; in assay [3], above 50 µM.

Consider `O=C(NS(=O)(=O)c1ccc(Br)cc1)c1cccc(C(=O)NS(=O)(=O)c2ccc(Br)cc2)n1`, for which the IC50 was determined as 2.8 µM in the assay with B16-F10; 0.15 µM with RAW264.7 [1]; 1.8 µM in the assay with MCF7; 0.8 µM in assay [2]; 1.2 µM with HepG2; 35.6 µM in assay [3]. In the assay on RAW264.7 [4], the inhibition result is “Active”.

For `Cc1ccc(-c2cc(C(F)(F)F)nn2-c2ccc(S(N)(=O)=O)cc2)cc1` [CELECOXIB], the IC50 is 85.6 µM in the assay with B16-F10, 0.1 µM in the assay on RAW264.7 [1], 40.8 µM in the assay with MCF7 and 95.5 µM with HepG2.

Regarding `O=C(NS(=O)(=O)c1ccc(Cl)cc1)c1cccnc1`, the IC50 with B16-F10 amounted to 11.9 µM; in the assay on RAW264.7 [1] it was 3.2 µM; in the assay with MCF7, 10.1 µM; in assay [2] it was 6.6 µM; with HepG2, 8.6 µM; in assay [3], 35.8 µM.

Take `O=C(NS(=O)(=O)c1ccc(Cl)cc1)c1ccccn1`: the IC50 in the assay with B16-F10 is 9.4 µM; in the assay on RAW264.7 [1], 2.8 µM; with MCF7, 9.8 µM; in assay [2], 6 µM; in the assay on HepG2, 8.1 µM; in assay [3] it was 39.7 µM.

Turning to `Cc1ccc(S(=O)(=O)NC(=O)c2ccccn2)cc1`, the IC50 in the assay on B16-F10 is 16.7 µM; in the assay on RAW264.7 [1] it was 5.9 µM; in the assay with MCF7, 11.8 µM; in assay [2], 8 µM; in the assay with HepG2, 12.1 µM; in assay [3], above 50 µM.

Take `O=C(NS(=O)(=O)c1ccc(Br)cc1)c1ccccn1`: the IC50 with B16-F10 is 8.5 µM; with RAW264.7 [1], 1.9 µM; in the assay on MCF7, 6.8 µM; in assay [2] it was 3.6 µM; in the assay on HepG2 it was 5 µM; in assay [3] it was above 50 µM.

For the compound `O=C(NS(=O)(=O)c1ccc(F)cc1)c1cccnc1`, the IC50 in the assay with B16-F10 is 13.8 µM; in the assay with RAW264.7 [1], 8.6 µM; in the assay with MCF7, 10.6 µM; in assay [2], 11.7 µM; in the assay with HepG2 it was 9 µM; in assay [3] it was above 50 µM.

For the compound `O=C(NS(=O)(=O)c1ccccc1)c1cccc(C(=O)NS(=O)(=O)c2ccccc2)n1`, the IC50 in the assay with B16-F10 was 10.7 µM; with RAW264.7 [1], 1.6 µM; in the assay with MCF7 it was 9.3 µM; in assay [2], 3.7 µM; in the assay with HepG2, 5.3 µM; in assay [3], 35.8 µM.

Take `O=C(NS(=O)(=O)c1ccc(Cl)cc1)c1cccc(C(=O)NS(=O)(=O)c2ccc(Cl)cc2)n1`: the IC50 in the assay with B16-F10 stood at 6.2 µM; with RAW264.7 [1], 0.87 µM; in the assay with MCF7, 4.2 µM; in assay [2], 1.9 µM; in the assay with HepG2, 3.8 µM; in assay [3], 41.5 µM.

Regarding `O=C(NS(=O)(=O)c1ccc(Br)cc1)c1ccncc1`, the IC50 with B16-F10 came to 8.8 µM; in the assay with RAW264.7 [1], 5.5 µM; in the assay on MCF7 it was 8.7 µM; in assay [2], 7.8 µM; with HepG2, 6.3 µM; in assay [3] it was 38 µM.

As to `Cc1ccc(S(=O)(=O)NC(=O)c2cccnc2)cc1`, the IC50 was 18.5 µM in the assay on B16-F10; 8.8 µM in the assay with RAW264.7 [1]; 15.5 µM in the assay on MCF7; 18.2 µM in assay [2]; 12.3 µM in the assay with HepG2; above 50 µM in assay [3].

Regarding `O=C(NS(=O)(=O)c1ccc(Cl)cc1)c1ccncc1`, the IC50 in the assay on B16-F10 was 12.4 µM; in the assay on RAW264.7 [1], 8.9 µM; in the assay with MCF7, 10.1 µM; in assay [2] it was 12.6 µM; in the assay with HepG2 it was 7.9 µM; in assay [3], 41.2 µM.

For the compound `Cc1ccc(S(=O)(=O)NC(=O)c2cccc(C(=O)NS(=O)(=O)c3ccc(C)cc3)n2)cc1`, the IC50 in the assay with B16-F10 is 12.2 µM; with RAW264.7 [1], 2.1 µM; with MCF7, 6.2 µM; in assay [2], 5.6 µM; in the assay on HepG2 it was 4.2 µM; in assay [3], 39.8 µM.

In the case of `O=C(NS(=O)(=O)c1ccc(F)cc1)c1cncc(C(=O)NS(=O)(=O)c2ccc(F)cc2)c1`, the IC50 is 8.8 µM with B16-F10; 1.9 µM in the assay on RAW264.7 [1]; 7.9 µM in the assay on MCF7; 5.6 µM in assay [2]; 6.2 µM with HepG2; 40.2 µM in assay [3].

`O=C(NS(=O)(=O)c1ccc(Br)cc1)c1cccnc1`: the IC50 with B16-F10 came out at 9.7 µM; with RAW264.7 [1], 2.8 µM; with MCF7, 8.3 µM; in assay [2] it was 4.9 µM; with HepG2, 6.7 µM; in assay [3], 40.5 µM.

For the compound `O=C(NS(=O)(=O)c1ccccc1)c1cncc(C(=O)NS(=O)(=O)c2ccccc2)c1`, the IC50 is 11.3 µM in the assay with B16-F10; 2.6 µM in the assay with RAW264.7 [1]; 10.6 µM in the assay on MCF7; 7.9 µM in assay [2]; 9.2 µM with HepG2; 36.9 µM in assay [3].

The values are drawn from ChEMBL document CHEMBL1914339, “Design, synthesis and biological evaluation of pyridine acyl sulfonamide derivatives as novel COX-2 inhibitors” (Bioorg Med Chem, 2011).
